Measured values pooled from the literature.
Each line is one published result; the experiments were not run side by side.
Target: Serine/threonine-protein kinase WNK1 (WNK1, Homo sapiens, UniProt Q9H4A3)

Structure (SMILES) | effect on | method | tested at | remaining binding
c1cnn2ncc(-c3ccnc(N4CCC45COC5)n3)c2c1 | binding | – | 1 µM | 100%
O=C(c1ccc(Nc2ncc(Cl)c(-c3ccc(Cl)s3)n2)cc1)N1CCC(N2CCCC2)CC1 | binding | competition with immobilised ligand | 1 µM | 95%
CCN1CCN(Cc2ccc(C(=O)Nc3ccc(C)c(Oc4ccc5c(c4)CC(=O)N5)c3)cc2C(F)(F)F)CC1 | binding | competition with immobilised ligand | 1 µM | 100%
COc1cnc(Nc2cccc(S(N)(=O)=O)c2)nc1N1CCN(c2ccccc2)CC1 | binding | competition with immobilised ligand | 1 µM | 88%
Cc1cnn2ncc(-c3ccnc(N(C)C)n3)c2c1 | binding | – | 1 µM | 94%
O=C(NCCCN1CCOCC1)c1ccc(Nc2ncc(Cl)c(-c3ccc(Cl)s3)n2)cc1 | binding | competition with immobilised ligand | 1 µM | 89%
Nc1ncc2c(n1)-c1c([nH]c3ccc(C#CC4CC4)cc13)CCCC2 | binding | competition with immobilised ligand | 1 µM | 97%
NS(=O)(=O)c1cc(NC(=O)C2(c3ccccc3Cl)CC2)ccc1Oc1cccc(Cl)c1 | cell-free assay | competition with immobilised ligand | 1 µM | 88%
F[C@@H]1CCN(c2nccc(-c3cnn4ncccc34)n2)C1 | binding | – | 1 µM | 100%
Cc1nccc(COC(=O)N2C[C@@H]3[C@@H](CNC(=O)c4ccc5[nH]nnc5c4)[C@@H]3C2)n1 | cell-free assay | competition with immobilised ligand | 1 µM | 86%
O=C(Nc1c[nH]nc1C(=O)NC1CCNCC1)c1cc(F)cc(F)c1 | binding | competition with immobilised ligand | 1 µM | 100%
CC(C)CC(=O)N1CCc2nc(-c3ccc(Br)cc3)nc(N(C)Cc3ccccc3)c2C1 | cell-free assay | competition with immobilised ligand | 0.1 µM | 100%
N[C@H]1CCN(c2nccc(-c3cnn4ncccc34)n2)C1 | binding | – | 1 µM | 8.4%
CC(C)(O)c1cncc(-c2nc3ccc(F)cc3n2C2CC2)c1 | cell-free assay | competition with immobilised ligand | 1 µM | 100%
CN(C)c1ncc(F)c(-c2cnn3ncccc23)n1 | binding | – | 1 µM | 87%
CN(C)C(=O)Cn1cc(-c2nc([C@@](C)(c3ccc(-c4cnc(N)nc4)cc3)C3CC3)no2)cn1 | cell-free assay | competition with immobilised ligand | 1 µM | 94%
FC(F)(F)Oc1cccc(-c2cnc3ccc(-c4ccncc4)nn23)c1 | binding | competition with immobilised ligand | 5 µM | 79%
CC1CCCN1c1nccc(-c2cnn3ncccc23)n1 (stereo not shown) | binding | – | 1 µM | 98%
O=C(O)[C@H]1[C@H](Cn2nnc3ccccc3c2=O)CC[C@@H]1C(=O)c1ccc(OCCC2CCOCC2)cc1 | cell-free assay | competition with immobilised ligand | 1 µM | 100%
